A short description of data set [1]: folding enthalpy; higher = less favourable; fluorescence melt of hairpins on a sequencing array, two-state fit. As to conditions: sodium 0.088 M. In a few lines:
(§1)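 Folding enthalpy and melting temperature were estimated with bootstrapped two-state fits and combined across four replicates by inverse-variance weighting, with fitted temperatures raised by 9.35 °C to match UV melts. The data were Cy3 fluorescence of library hairpins, with annealed Cy3 and quencher oligos, on a sequenced MiSeq flow cell in 50 mM Na-HEPES pH 8.0, 25 mM NaCl, imaged in 2.5 °C steps up to 60 °C and normalised to pre-quench Cy3 and control constructs.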

Data set [2] can be described thus: melting temperature; fluorescence melt of hairpins on a sequencing array, two-state fit, raised by 9.35 °C to match UV melts. As to conditions: sodium 0.088 M. The essentials:
as §1

Turning to GCCCCTCCGAAAGGAGGC (((..(((....)))))), the folding enthalpy in data set [1] was -5.85 kcal/mol. Further, in data set [2], the Tm is 39.8 °C.

In the case of GATCGAGTGCTCGATC ((((((....)))))), the folding enthalpy in data set [1] was -58.9 kcal/mol. The Tm in data set [2] came out at 53.8 °C.

On to CGCGGAACGCTCCGCG ((((((....)))))), for which the folding enthalpy in data set [1] was -28.9 kcal/mol. For the same sequence, the Tm in data set [2] was 57.4 °C.

With GCGGAATCGAAAGATCGC (((..(((....)))))), the folding enthalpy in data set [1] was -25.8 kcal/mol. Further, the Tm in data set [2] was found to be 45.5 °C.

Turning to GATCCGGCGCGGATC ((((((...)))))), in data set [1], the folding enthalpy was -37.1 kcal/mol. For the same sequence, the Tm in data set [2] was found to be 59.3 °C.

Take GACTGGACGAAAGTCGTC (((..(((....)))))): the folding enthalpy in data set [1] was -12.4 kcal/mol. In data set [2], the Tm worked out at 46.8 °C.

Regarding GCAGGGCGAAAGCCGCGC ((..(((....)))..)), in data set [1], the folding enthalpy was -22.2 kcal/mol. Moreover, in data set [2], the Tm was determined as 64.7 °C.

For the sequence GCCCCCGGAAACAGGGGC (((((.(....).))))), the folding enthalpy in data set [1] was -35 kcal/mol. Further, the Tm in data set [2] came to 56.7 °C.

Turning to CGTTCGGAAACGAAACG ((((((....))).))), the folding enthalpy in data set [1] was -27.8 kcal/mol. Also, the Tm in data set [2] amounted to 45.8 °C.

Consider GCTCAGCGAAAGCCGGGC ((.(.((....)).).)), for which the folding enthalpy in data set [1] is -17.1 kcal/mol. Further, the Tm in data set [2] amounted to 45.4 °C.

In the case of GCTTGTGGAAACGCAAGC (((((.(....).))))), in data set [1], the folding enthalpy was -39.5 kcal/mol. Besides, the Tm in data set [2] came to 55.6 °C.

In the case of GGTGCTCGAAAGAGAACC (((.(((....))).))), in data set [1], the folding enthalpy was -48.3 kcal/mol. In data set [2], the Tm was determined as 54.1 °C.

As for GTCGCCGAAAGGCCTGAC ((((((....)))..))), the folding enthalpy in data set [1] is -12.4 kcal/mol. In addition, the Tm in data set [2] came to 31.8 °C.

Regarding GAAGGCGAAAGCCAATTC ((((((....)))..))), the folding enthalpy in data set [1] is -11.2 kcal/mol. Further, in data set [2], the Tm came to 39.5 °C.

With GATCAGGGAAACTTGATC (((((.(....).))))), the folding enthalpy in data set [1] was -30.7 kcal/mol. In data set [2], the Tm was 38.2 °C.

Regarding GGCGTAGGAAACTGTGCC (((..((....))..))), in data set [1], the folding enthalpy was -27 kcal/mol. Besides, the Tm in data set [2] was found to be 39.4 °C.

GATCCTTCTTAGGATC ((((((....)))))): in data set [1], the folding enthalpy was -41.8 kcal/mol. The Tm in data set [2] is 52.8 °C.

For GGAAGCTCGAAAGAGTCC (((..(((....)))))), the folding enthalpy in data set [1] is -11.6 kcal/mol. In addition, the Tm in data set [2] was 26.2 °C.

As to GCGGACCACCGC ((((....)))), in data set [1], the folding enthalpy was -24.2 kcal/mol. Besides, the Tm in data set [2] was found to be 59.9 °C.

Take GCTTCGCGAAAGCTGAGC (((..((....))..))): the folding enthalpy in data set [1] was -14.5 kcal/mol. Also, the Tm in data set [2] came out at 45.5 °C.

For GTAGGCGGAAACGTCTAC ((((.((....)).)))), in data set [1], the folding enthalpy was -39.1 kcal/mol. In addition, in data set [2], the Tm is 53.1 °C.

As for GTGCGCGGAAACGCACAC (((.(((....))).))), the folding enthalpy in data set [1] is -19.2 kcal/mol. The Tm in data set [2] turned out to be 65.5 °C.

With GCACAACGAAAGTTTTGC (((.(((....))).))), the folding enthalpy in data set [1] is -37.7 kcal/mol. Moreover, the Tm in data set [2] came out at 46.9 °C.

On to GATCTGCCTCAGATC ((((((...)))))), for which, in data set [1], the folding enthalpy was -29.1 kcal/mol. Further, the Tm in data set [2] is 48.7 °C.

As to GACAAAACGAAAGTTGTC (((..(((....)))))), the folding enthalpy in data set [1] is -24.8 kcal/mol. Moreover, the Tm in data set [2] was found to be 39.3 °C.

For the sequence GGGTCTGGAAACAGACTC (.(((((....))))).), the folding enthalpy in data set [1] is -21.9 kcal/mol. The Tm in data set [2] was found to be 52 °C.

For GGTACTGAAAAGTACC ((((((....)))))), the folding enthalpy in data set [1] is -39.5 kcal/mol. In data set [2], the Tm worked out at 57.4 °C.

For the sequence GGCGTGGCGAAAGCCGCC (((..(((....)))))), in data set [1], the folding enthalpy is -16.4 kcal/mol. Moreover, in data set [2], the Tm turned out to be 66.7 °C.

Turning to CTTGAGAAATCAAG (((((....))))), the folding enthalpy in data set [1] was -11.1 kcal/mol. The Tm in data set [2] was 35.6 °C.

GAGTTGGGAAACTAGCTC (((.(.(....).).))): the folding enthalpy in data set [1] is -15 kcal/mol. Further, in data set [2], the Tm turned out to be 29 °C.

As to GAGCAAGGAAACTTGCCC (.(((((....))))).), the folding enthalpy in data set [1] was -11 kcal/mol. Further, in data set [2], the Tm came to 41 °C.

In the case of GCCTGACGAAAGTCTGGC (((.(((....))).))), in data set [1], the folding enthalpy was -37.2 kcal/mol. In addition, the Tm in data set [2] turned out to be 67.5 °C.

In the case of GATAGCGAAAGCTTCATC ((((((....)))..))), the folding enthalpy in data set [1] is -12 kcal/mol. Also, in data set [2], the Tm turned out to be 28.3 °C.

In the case of GTGCCCGGAAACGAGCAC ((((.((....)).)))), the folding enthalpy in data set [1] was -41.2 kcal/mol. Besides, the Tm in data set [2] turned out to be 52.8 °C.

Consider GTGCTCGGAAACGGGTAC ((.(.((....)).).)), for which, in data set [1], the folding enthalpy is -32.8 kcal/mol. The Tm in data set [2] came to 41.9 °C.

With GACTCCGGAAACGGGGTC (((.(((....))).))), the folding enthalpy in data set [1] is -38 kcal/mol. Besides, the Tm in data set [2] stood at 57.2 °C.

With TCCTGGAAACAGGA (((((....))))), the folding enthalpy in data set [1] was -18.4 kcal/mol. The Tm in data set [2] amounted to 45.5 °C.

For the origin of these results see the array DNA melting data of Ke et al. (doi:10.1101/2024.01.08.574731).
